Source: article PMC3869895 (Investigational New Drugs, 2013)
“Also recorded” adds a separate entry of the source.

Key:
[1] = tested on: gamma secretase; settings: cited from earlier work
[2] = cited from earlier work
[3] = Pharmacokinetic analysis of total and unbound RO4929097 in serial plasma; format: in vivo, human
[4] = tested on: patients with advanced solid tumors; assay: Phase I 3+3 dose escalation: dose limiting toxicities and adverse events; format: in vivo, human
[5] = in vitro; rather than overt cell death; no reference given; cited from earlier work
[6] = tested on: circulating angiogenesis factors; settings: in vitro; cited from earlier work
[7] = tested on: xenograft models; settings: intermittent and daily dosing in xenograft models; cited from earlier work
[8] = stated as given in discussion; no reference given; cited from earlier work
[9] = tested on: advanced solid tumors; assay: Antitumor activity by RECIST 1.1; format: in vivo, human; settings: with gemcitabine
Procedure, shortened: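 Oral test compound once daily on days 1–3, 8–10, […] and 22–24 of 28-day cycles, fasting, with IV gemcitabine 1,000 mg/m2 on days 1, 8 and 15. Measurable disease required. Radiographic restaging every 2 cycles, scored by RECIST 1.1. Prolonged stable disease means stable disease for 4 or more months. Treatment continued until unacceptable toxicity, progression, withdrawal or study completion.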

[10] = dose level 3 (45 mg) + gemcitabine, CTCAE v4

In the case of `CC(C)(C(=O)NCC(F)(F)C(F)(F)F)C(=O)N[C@@H]1C(=O)Nc2ccccc2-c2ccccc21` [RO4929097], the “inhibition of gamma secretase” value [1] is listed as “potent inhibitor”, the protein binding [2] is listed as “highly protein bound” and the “autoinduction (Day 10: Day 1 total and free AUC 0-24)” value ([3]; dose levels 45 and 90 mg) is listed as “presence of autoinduction”. For the same compound, the “day 10: day 1 areas under the curve” value ([3]; with increasing dose levels) was “below 1”, the “DLT Event” value ([4]; dose level 2 (30 mg) + gemcitabine) was “Transaminitis” and the “Grade of DLT event Transaminitis” value ([4]; dose level 2 (30 mg) + gemcitabine, CTCAE v4) was 3. For the same compound, the “DLT Event” value ([4]; dose level 3 (45 mg) + gemcitabine) was “Transaminitis; also recorded: Maculopapular rash”, the “Grade of DLT event Maculopapular rash” value [4, 10] was 3 and the “Grade of DLT event Transaminitis” value [4, 10] was 3. The “DLT Event” value ([4]; dose level 4 (90 mg) + gemcitabine) was “Transaminitis”, the “Grade of DLT event Transaminitis” value ([4]; dose level 4 (90 mg) + gemcitabine, CTCAE v4) was 3 and the “Grade of DLT event <75 % RO doses” value ([4]; dose level 4 (90 mg) + gemcitabine, secondary to prolonged neutropenia) was 3. For the same compound, the maximum tolerated dose ([4]; in combination with gemcitabine, exceeded at this dose) was < 90 mg, the cell phenotype [5] was “more flattened phenotype” and the “expression of circulating angiogenesis factors” value [6] was “reduce the expression”. For the same compound, the antitumor activity [7] was “demonstrates antitumor activity”, the half-life [8] was “approximately 20 h” and the “stable disease > 4 months (prolonged stable disease), number of patients” value ([9]; 18 patients enrolled) was 3 patients. The “Best response (RECIST 1.1)” value ([9]; one patient with nasopharyngeal carcinoma, 45 mg dose level) was “partial response”.
